Data taken from ChEMBL document CHEMBL1125136, “Quinolone antibacterial agents substituted at the 7-position with spiroamines. Synthesis and structure-activity relationships” (1990).
Converted amounts (≈) assume the structure as drawn.

What was measured:
Streptococcus pyogenes [1] = test: Evaluated for minimum inhibitory concentration against gram-positive bacteria Streptococcus pyogenes C203
Escherichia coli [2] = test: In vivo protective dose for mouse protection assay in Escherichia coli Vogel after peroral administration; format: functional; details: po, read-out: PD50
Summary of the method: (§1)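 Female Charles River CD-1 mice were given an acute, lethal, systemic infection. A single dose of compound was given at the time of challenge, by the route stated in the line, with 16 animals per dose level. The read-out is the median protective dose (PD50, mg/kg). Per the footnote, values come from 16 animals per test, with a mean variation of ±34%.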

Pseudomonas = test: Evaluated for minimum inhibitory concentration against gram-negative bacteria Pseudomonas rettgeri H1771; format: functional
Summary of the method: (§2)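 Broth microdilution MIC by standard technique. Values come from duplicate experiments and are stated as accurate to ±50%.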

[3] = Evaluated for minimum inhibitory concentration against […] bacteria […] SV-1; format: functional
Summary of the method: as §2

Klebsiella pneumoniae = test: Evaluated for minimum inhibitory concentration against gram-negative bacteria Klebsiella pneumoniae MGH-2; format: functional
Summary of the method: as §2

Enterococcus faecalis [4] = test: Evaluated for minimum inhibitory concentration against gram-positive bacteria Staphylococcus faecalis MGH-2
Staphylococcus aureus [5] = test: Evaluated for minimum inhibitory concentration against […] bacteria Staphylococcus aureus H228; format: functional
Summary of the method: as §2

Escherichia coli [6] = test: Evaluated for minimum concentration needed to produce linear DNA at an intensity relative to oxolinic acid at 10 mg/mL. by gyrase mediated cleavage of DNA in Escherichia coli 560.; format: functional; details: read-out: MIC
Pseudomonas aeruginosa [7] = test: Evaluated for minimum inhibitory concentration against gram-negative bacteria Pseudomonas aeruginosa UI-18
Enterobacter cloacae = test: Evaluated for minimum inhibitory concentration against gram-negative bacteria Enterobacter cloacae HA 2646; format: functional
Escherichia coli [8] = test: Evaluated for minimum inhibitory concentration against gram-negative bacteria Escherichia coli Vogel; format: functional
Summary of the method: as §2

Staphylococcus aureus [9] = test: Evaluated for minimum inhibitory concentration against […] bacteria Staphylococcus aureus UC-76; format: functional
Summary of the method: as §2

Escherichia coli [10] = test: In vivo protective dose was determined in mouse protection assay in Escherichia coli Vogel after subcutaneous administration; format: functional; details: sc, read-out: PD50
Summary of the method: as §1

Enterococcus faecalis [11] = test: Evaluated for minimum inhibitory concentration against […] bacteria, Staphylococcus faecalis MGH-2; format: functional
Summary of the method: as §2

Pseudomonas aeruginosa [12] = test: Evaluated for minimum inhibitory concentration against gram-negative bacteria Pseudomonas aeruginosa UI-18; format: functional
Summary of the method: as §2

Escherichia coli [13] = test: `Evaluated for minimum concentration needed to produce linear DNA at an intensity relative to oxolinic acid at 10 mg/mL. by gyrase mediated cleavage of DNA in Escherichia coli 560.; format: functional
Summary of the method: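 DNA gyrase isolated from Escherichia coli. The read-out is the minimum drug concentration (μg/mL) that induces gyrase-mediated DNA cleavage, giving linear DNA at an intensity relative to oxolinic acid at 10 mg/mL.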

Streptococcus pneumoniae [14] = test: In vivo protective dose was determined against Streptococcus pneumoniae SV-1 after subcutaneous administration; details: sc, read-out: PD50
Streptococcus pyogenes [15] = test: In vivo protective dose was determined against Streptococcus pyogenes after peroral administration; details: po, read-out: PD50
Staphylococcus aureus [16] = test: In vivo protective dose was determined against Staphylococcus aureus VC76 after peroral administration; format: functional; details: po, read-out: PD50
Summary of the method: as §1

Pseudomonas aeruginosa [17] = test: In vivo protective dose was determined against Pseudomonas aeruginosa UI-18. after subcutaneous administration; format: functional; details: sc, read-out: PD50
Summary of the method: as §1

Staphylococcus aureus [18] = test: In vivo protective dose was determined against Staphylococcus aureus VC76. after subcutaneous administration; format: functional; details: sc, read-out: PD50
Summary of the method: as §1

Streptococcus pneumoniae [19] = test: In vivo protective dose was determined against Streptococcus pneumoniae SV-1 after peroral administration; details: po, read-out: PD50
Pseudomonas aeruginosa [20] = test: In vivo protective dose was determined against Pseudomonas aeruginosa UI-18. after peroral administration; format: functional; details: po, read-out: PD50
Summary of the method: as §1

Streptococcus pyogenes [21] = test: In vivo protective dose was determined against Streptococcus pyogenes after subcutaneous administration; details: sc, read-out: PD50

Compound	MIC (Streptococcus pyogenes [1])	ED50 (Escherichia coli [2])	MIC (Pseudomonas)	MIC [3]	MIC (Klebsiella pneumoniae)	MIC (Enterococcus faecalis [4])	MIC (Staphylococcus aureus [5])	minimum concentration for gyrase-mediated DNA cleavage (Escherichia coli [6])	MIC (Enterobacter cloacae)	MIC (Escherichia coli [8])	MIC (Staphylococcus aureus [9])	ED50 (Escherichia coli [10])	MIC (Pseudomonas aeruginosa [12])	also measured
CN1CCC2(CCN(c3c(F)cc4c(=O)c(C(=O)O)cn(C5CC5)c4c3F)C2)C1 (stereo not drawn)	0.05 µg/mL (≈ 0.124 µM)	5 mg/kg	0.2 µg/mL (≈ 0.496 µM)	0.05 µg/mL (≈ 0.124 µM)	0.1 µg/mL (≈ 0.248 µM)	0.1 µg/mL (≈ 0.248 µM)	0.25 µg/mL (≈ 0.62 µM)	0.5 µg/mL	0.05 µg/mL (≈ 0.124 µM)	0.05 µg/mL (≈ 0.124 µM)	0.013 µg/mL (≈ 0.0322 µM)	2 mg/kg		MIC (Pseudomonas aeruginosa [7]): 0.8 µg/mL (≈ 1.98 µM)
CCn1cc(C(=O)O)c(=O)c2cc(F)c(N3CCCC4(CCCNC4)C3)c(F)c21 (stereo not drawn)	3.1 µg/mL (≈ 7.65 µM)		25 µg/mL (≈ 61.7 µM)	6.3 µg/mL (≈ 15.5 µM)	6.3 µg/mL (≈ 15.5 µM)		3.1 µg/mL (≈ 7.65 µM)	7.5 µg/mL	6.3 µg/mL (≈ 15.5 µM)	3.1 µg/mL (≈ 7.65 µM)	0.4 µg/mL (≈ 0.987 µM)		12.5 µg/mL (≈ 30.8 µM)	MIC (Enterococcus faecalis [11]): 3.1 µg/mL (≈ 7.65 µM)
CCN1CCC2(CCN(c3nc4c(cc3F)c(=O)c(C(=O)O)cn4CC)C2)C1 (stereo not drawn)	1.6 µg/mL (≈ 4.12 µM)	10.3 mg/kg	6.3 µg/mL (≈ 16.2 µM)	1.6 µg/mL (≈ 4.12 µM)	0.4 µg/mL (≈ 1.03 µM)	0.8 µg/mL (≈ 2.06 µM)	0.4 µg/mL (≈ 1.03 µM)		1.6 µg/mL (≈ 4.12 µM)	0.4 µg/mL (≈ 1.03 µM)	0.2 µg/mL (≈ 0.515 µM)	15 mg/kg	3.1 µg/mL (≈ 7.98 µM)	MIC (Escherichia coli [13]): 5 µg/mL (≈ 12.9 µM)
CCn1cc(C(=O)O)c(=O)c2cc(F)c(N3CCC4(CCN(C)C4)C3)nc21 (stereo not drawn)	0.4 µg/mL (≈ 1.07 µM)	11.4 mg/kg	1.6 µg/mL (≈ 4.27 µM)	0.8 µg/mL (≈ 2.14 µM)	0.4 µg/mL (≈ 1.07 µM)	0.2 µg/mL (≈ 0.534 µM)	0.1 µg/mL (≈ 0.267 µM)	10 µg/mL	0.4 µg/mL (≈ 1.07 µM)	0.1 µg/mL (≈ 0.267 µM)	0.025 µg/mL (≈ 0.0668 µM)	4.4 mg/kg	1.6 µg/mL (≈ 4.27 µM)	ED50 (Streptococcus pneumoniae [14]): 16 mg/kg; ED50 (Streptococcus pyogenes [15]): 27 mg/kg; ED50 (Staphylococcus aureus [16]): 8.5 mg/kg; ED50 (Pseudomonas aeruginosa [17]): 58 mg/kg; ED50 (Staphylococcus aureus [18]): 3.6 mg/kg; ED50 (Streptococcus pneumoniae [19]): 30 mg/kg; ED50 (Pseudomonas aeruginosa [20]): 200 mg/kg; ED50 (Streptococcus pyogenes [21]): 13 mg/kg
